Published values collected from several papers.
Protocols differ between the studies behind these lines.

`COC(=O)[C@H](N)CSSC[C@@H](N)C(=O)OC` has a half-life of 15.1 min (chemical stability; dog, plasma).
For `CCOC(=O)C1=C(C)N/C(=C/c2cc(C)n(-c3cccc(C(F)(F)F)c3)c2C)C1=O`, the half-life was 18 min (metabolic stability; mouse, liver microsomes; 1 µM).
With `COc1ccc2c(=O)n(C)c(-c3ccccc3)nc2c1` the concentration was 20 ng/g (male Sprague-Dawley rat, brain; oral, 30 mg/kg, 2 h, single dose).
With `Oc1c(Br)cc(Cl)c2cccnc12` the C0 was 2400 ng/mL (Sprague-Dawley rat, plasma; intravenous, 2 mg/kg).
The half-life of `CCOC(=O)C1=C(C)N/C(=C/c2cc(C)n(-c3ccc(S(=O)(=O)C(F)(F)F)cc3)c2C)C1=O` is reported as 30 min (metabolic stability; mouse, liver microsomes; 1 µM).
`CCc1cc(-c2noc(-c3cc(OC)nc(C4CCCC4)c3)n2)cc(C)c1OC[C@@H](O)CO` has a concentration of 6.2 ng/mL (Wistar rat, plasma; oral, 0.1 mg/kg, 3 h, single dose).
`COc1cccc(-c2n[nH]c(SCc3ccccn3)n2)c1OC` has a concentration of 1160 ng/mL (male Sprague-Dawley rat, plasma; oral, 10 mg/kg, 2 h, single dose).
The half-life of `COc1cc2c3c(n(CCCN4CCOCC4)c(=O)c2cc1OC)-c1cc2c(cc1C3=O)OCO2` is reported as 126 min (male Fischer 344 rat, plasma; intravenous, 12 mg/m², single dose).
With `CC1=C(C(=O)OCc2ccccc2)C(=O)/C(=C\c2cc(C)n(-c3ccccc3C(F)(F)F)c2C)N1` the half-life was 3.1 min (metabolic stability; mouse, liver microsomes; 1 µM).
`Cc1noc(C)c1Cn1cc(N2C(=O)CN(Cc3cccc(O)c3)C2=O)cn1` gave a concentration of 16.5 ng/mL (male Sprague-Dawley rat, plasma; oral, 30 mg/kg, 2 h).
With `CCOC(=O)C1=C(C)N/C(=C/c2cc(C)n(-c3ccc(SC)cc3)c2C)C1=O` the half-life was 26 min (metabolic stability; mouse, liver microsomes; 1 µM).
`Cc1noc(C)c1Cn1cc(N2C(=O)N(Cc3cccc(O)c3)C(C)(C)C2=O)cn1` has a concentration of 2.9 ng/mL (male Sprague-Dawley rat, plasma; oral, 100 mg/kg, 4 h, single dose).
With `CCc1cc(C(=O)NC)c2nccc(N3CCc4c(cc(Cn5ccnc5)cc4-c4cn(C)nc4C(F)(F)F)C3=O)c2c1` the C0 was 2600 ng/mL (male Sprague-Dawley rat, plasma; intravenous, 3 mg/kg).
For `CCOC(=O)[C@@]12C[C@@H]1[C@@H](n1ccc3c(NC)nc(C#Cc4ccc(Cl)s4)nc31)[C@H](O)[C@@H]2O`, the concentration was 45.5 ng/mL (male Sprague-Dawley rat, plasma; oral, 10 mg/kg, 15 min).
